Data reported in publication PMC6044994 (ACS Omega, 2018).
Values after ≈ are worked out from the molar mass of the structure shown. Read-outs that look alike come from different tables or passages of the source.

Legend:
G. mellonella larvae [1] = assay: In vivo toxicity, hemocyte density of larvae; parameters: species or system Galleria mellonella; conditions: 2.5 mg/mL, 24 h
Procedure, shortened: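 Three larvae injected with 20 μL of test compound at 1.25 or 2.5 mg/mL and kept 24 h at 30 °C in the dark. Hemolymph collected from the anterior end and diluted 1 in 10 in cold PBS with 0.37% 2-mercaptoethanol. Hemocytes counted on a hemocytometer and density back-calculated.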

S. pneumoniae (MTCC 655) = assay: In vitro antibacterial activity, broth dilution; type: cell-based; conditions: Streptococcus pneumoniae, MTCC655
E. coli biofilm [2] = assay: Anti-biofilm activity by XTT reduction assay; type: cell-based; conditions: Escherichia coli, read-out: inhibition of biofilm formation (XTT)
Procedure, shortened: (§1)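 Biofilm grown in tryptic soy broth from 5 × 10^5 CFU/mL inocula with 2-fold serial dilutions of test compound (7.812–1000 μg/mL), 37 °C for 24 h, static. Nonadherent cells removed by PBS wash.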

S. pneumoniae [3] = assay: CFU count of bacterial cells post treatment; type: cell-based, Streptococcus pneumoniae; conditions: treated bacterial cells
G. mellonella larvae [4] = assay: In vivo toxicity, larval viability; parameters: species or system Galleria mellonella; conditions: up to 2.5 mg/mL
E. coli biofilm [5] = assay: Anti-biofilm activity by crystal violet assay; type: cell-based; conditions: Escherichia coli, read-out: inhibition of biofilm formation (crystal violet)
E. coli [6] = assay: Growth kinetic studies; type: cell-based, Escherichia coli; conditions: for time at which growth was observed (lag phase): sub-MIC concentration
Procedure, shortened: (§2)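 Fresh cultures grown 12 h at 37 °C, then about 2 × 10^6 cells/mL inoculated into 50 mL nutrient broth. […] Shaken at 37 °C, 160 rpm. Samples taken every 2 h from 0 to 22 h, with OD600 plotted against time.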

E. coli [7] = assay: CFU count of bacterial cells post treatment; type: cell-based, Escherichia coli; conditions: treated bacterial cells
E. coli cells = assay: TEM analysis of cell morphology; type: cell-based, Escherichia coli; conditions: MIC concn, 1 h
Procedure, shortened: (§3)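 Cells standardized to A600 ≈ 0.1 and exposed 1 h to test compound: E. coli at 62.5 or 125 μg/mL, S. pneumoniae at 125 μg/mL. Washed in PBS, fixed overnight in 2.5% glutaraldehyde (phosphate/MgCl2 buffer, pH 6.5). Postfixed 2 h in 2% OsO4, stained en bloc with 1% uranyl acetate, ethanol-dehydrated, Epon-embedded (60 °C, 48 h). Ultrathin sections imaged by TEM.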

[8] = Cytotoxicity by MTT assay; type: cell-based, human; conditions: human, HEK293 cells
HEK293 cells = assay: Cytotoxicity by MTT assay; type: cell-based, human; conditions: HEK293, up to 100 μg/mL concentration
S. pneumoniae cells = assay: TEM analysis of cell morphology; type: cell-based, Streptococcus pneumoniae; conditions: MIC concn, 1 h
Procedure, shortened: as §3

S. pneumoniae biofilm [9] = assay: Anti-biofilm activity by crystal violet assay; type: cell-based; conditions: Streptococcus pneumoniae, read-out: inhibition of biofilm formation (crystal violet)
S. pneumoniae [10] = assay: Growth kinetic studies; type: cell-based, Streptococcus pneumoniae; conditions: for time at which growth was observed: S. pneumoniae
Procedure, shortened: as §2

S. pneumoniae biofilm [11] = assay: Anti-biofilm activity by XTT reduction assay; type: cell-based; conditions: Streptococcus pneumoniae, read-out: inhibition of biofilm formation (XTT)
Procedure, shortened: as §1

E. coli (ATCC 25922) = assay: In vitro antibacterial activity, broth dilution; type: cell-based; conditions: Escherichia coli, ATCC25922
[12] = tested on: multidrug-resistant E. coli strains MRA11, MRC17, MRAE33; assay: Synergistic study with CIP, checkerboard method; type: cell-based, Escherichia coli; conditions: for MIC: Escherichia coli
[13] = tested on: multidrug-resistant E. coli strains; type: cell-based, Escherichia coli; conditions: for inhibition at 1024 µg/mL: Escherichia coli
[14] = tested on: human red blood cells (hRBCs); assay: Hemolytic assay; type: cell-based
Procedure, shortened: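 Erythrocytes from healthy donors (EDTA) pelleted at 2000 rpm for 10 min at 20 °C and washed three times in PBS. Made to a 10% suspension, diluted 1:10, then mixed 1:1 with test compound in PBS (gradient 1000–7.8 μg/mL). Incubated 1 h at 37 °C and centrifuged; supernatant A450 used to calculate % hemolysis.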

[15] = E. coli MRA11, in combination with CIP
[16] = E. coli MRA11, test compound in combination with CIP
[17] = E. coli MRAE33, in combination with CIP
[18] = E. coli MRAE33, test compound in combination with CIP
[19] = E. coli MRC17, in combination with CIP
[20] = E. coli MRC17, test compound in combination with CIP
[21] = read-out: MIC alone, E. coli MRA11
[22] = read-out: MIC alone, E. coli MRAE33
[23] = read-out: MIC alone, E. coli MRC17
[24] = read-out: % inhibition of growth, E. coli MRA11, at 1024 μg/mL (MIC)
[25] = read-out: % inhibition of growth, E. coli MRAE33, at 1024 μg/mL (MIC)
[26] = read-out: % inhibition of growth, E. coli MRC17, at 1024 μg/mL (MIC)

Compound | hemocyte density of the larvae (G. mellonella larvae [1]) | MIC (S. pneumoniae (MTCC 655)) | CFUs S. pneumoniae (S. pneumoniae [3]) | viability of the larvae (G. mellonella larvae [4]) | time at which growth was observed (lag phase) (E. coli [6]; E. coli) | CFUs E. coli (E. coli [7]) | effect on cell morphology (TEM) (E. coli cells) | viability at 48 h, 50 μg/mL [8] | viability at 48 h, 200 μg/mL [8] | cytotoxicity (HEK293 cells) | effect on cell morphology (TEM) (S. pneumoniae cells) | inhibition at 250 µg/mL (S. pneumoniae biofilm [9]) | inhibition at 250 µg/mL (S. pneumoniae biofilm [11]) | MIC (E. coli (ATCC 25922)) | FICI [12, 15] | mode of interaction [12, 15] | MIC [12, 21] | MIC [12, 22] | MIC [12, 23] | cell lysis ([14]; 200 μg/mL) | further results
O=C(O)c1ccc(-n2cc(COC3=CC(=O)c4ccccc4C3=O)nn2)cc1 [Compound 5u, 4-(4-((1,4-Dioxo-1,4-dihydronaphthalen-2-yloxy)methyl)-1H-1,2,3-triazol-1-yl)benzoic Acid] | not significantly affected | 125 µg/mL (≈ 333 µM) | 6.0 × 10^3 | not affected | 6 h | 2.7 × 10^4 | significantly damaged the cell wall | > 75% | > 50% | did not show significant cytotoxicity | significantly damaged the cell wall | 98.3% | 100% | 125 µg/mL (≈ 333 µM) | 0.62 | partially synergistic (Partially synergistic was denoted by 0.5 > FICI < 1) | 1020 µg/mL | 1020 µg/mL | 1020 µg/mL | 9% | inhibition at 250 µg/mL (E. coli biofilm [2]): 92.3%; inhibition at 250 µg/mL (E. coli biofilm [5]): 77.3%; time at which growth was observed (E. coli [6]; E. coli, MIC concentration): 9 h; time at which growth was observed (S. pneumoniae [10]; MIC concentration): 9 h; time at which growth was observed (S. pneumoniae [10]; sub-MIC concentration): 8 h; MIC in combination [12, 16]: 512 µg/mL; FICI [12, 17]: 1.02; mode of interaction [12, 17]: indifferent (indifferent was defined by 1 < FICI ≤ 4); MIC in combination [12, 18]: 16 µg/mL; FICI [12, 19]: 1.50; mode of interaction [12, 19]: indifferent (indifferent was defined by 1 < FICI ≤ 4); MIC in combination [12, 20]: 1024 µg/mL; inhibition at 1024 µg/mL [13, 24]: > 90%; inhibition at 1024 µg/mL [13, 25]: ~100%; inhibition at 1024 µg/mL [13, 26]: ~100%; cell lysis ([14]; 600 μg/mL): 12%
O=C(O)c1cn(C2CC2)c2cc(N3CCNCC3)c(F)cc2c1=O [CIP, Ciprofloxacin, reference compound] | – | – | 5.0 × 10^3 | – | – | 2.0 × 10^4 | – | – | – | – | – | – | – | – | – | – | 128 µg/mL | 2 µg/mL | 128 µg/mL | 0.8% | MIC in combination ([12]; E. coli MRA11, CIP in combination with 5e): 2 µg/mL; MIC in combination ([12]; E. coli MRA11, CIP in combination with 5u): 16 µg/mL; MIC in combination ([12]; E. coli MRAE33, CIP in combination with 5e): 2 µg/mL; MIC in combination ([12]; E. coli MRAE33, CIP in combination with 5u): 2 µg/mL; MIC in combination ([12]; E. coli MRC17, CIP in combination with 5e): 2 µg/mL; MIC in combination ([12]; E. coli MRC17, CIP in combination with 5u): 64 µg/mL; % inhibition of growth ([13]; multidrug-resistant E. coli strains, at a concentration lower than those of the compounds): ~100%
Cc1ccc(C(C)C)cc1OCc1cn(-c2ccc(C(=O)O)cc2)nn1 [Compound 5e, 4-(4-((5-Isopropyl-2-methylphenoxy)methyl)-1H-1,2,3-triazol-1-yl)benzoic Acid] | not significantly affected | 125 µg/mL (≈ 356 µM) | 7.8 × 10^3 | not affected | approximately 6 h | 2.5 × 10^4 | significantly damaged the cell wall | > 75% | > 50% | did not show significant cytotoxicity | significantly damaged the cell wall | 93.4% | 92.3% | 62.5 µg/mL (≈ 178 µM) | 0.03 | synergistic (Synergy and antagonism were defined by FICI ≤ 0.5 and >4, respectively) | 1020 µg/mL | 1020 µg/mL | 1020 µg/mL | 9% | inhibition at 125 µg/mL (E. coli biofilm [2]): 95.2%; inhibition at 125 µg/mL (E. coli biofilm [5]): 94.3%; growth of E. coli (E. coli [6]; MIC and 2MIC concentrations, up to 22 h of incubation): no significant growth; growth of S. pneumoniae (S. pneumoniae [10]; sub-MIC concentration (62.5 μg/mL)): effectively inhibited the growth; MIC in combination [12, 16]: 16 µg/mL; FICI [12, 17]: 1.02; mode of interaction [12, 17]: indifferent (indifferent was defined by 1 < FICI ≤ 4); MIC in combination [12, 18]: 16 µg/mL; FICI [12, 19]: 0.03; mode of interaction [12, 19]: synergistic (Synergy and antagonism were defined by FICI ≤ 0.5 and >4, respectively); MIC in combination [12, 20]: 16 µg/mL; inhibition at 1024 µg/mL [13, 24]: > 95%; inhibition at 1024 µg/mL [13, 25]: 86%; inhibition at 1024 µg/mL [13, 26]: 79%; cell lysis ([14]; 600 μg/mL): 22%
